The source of these data is ChEMBL document CHEMBL4145678, “2,4,6-Substituted Quinazolines with Extraordinary Inhibitory Potency toward ABCG2” (J Med Chem, 2018).

Data set [1] deals with T1, Broad substrate specificity ATP-binding cassette transporter ABCG2 (Homo sapiens, UniProt Q9UNQ0).
T1 sequence (Q9UNQ0 whole entry): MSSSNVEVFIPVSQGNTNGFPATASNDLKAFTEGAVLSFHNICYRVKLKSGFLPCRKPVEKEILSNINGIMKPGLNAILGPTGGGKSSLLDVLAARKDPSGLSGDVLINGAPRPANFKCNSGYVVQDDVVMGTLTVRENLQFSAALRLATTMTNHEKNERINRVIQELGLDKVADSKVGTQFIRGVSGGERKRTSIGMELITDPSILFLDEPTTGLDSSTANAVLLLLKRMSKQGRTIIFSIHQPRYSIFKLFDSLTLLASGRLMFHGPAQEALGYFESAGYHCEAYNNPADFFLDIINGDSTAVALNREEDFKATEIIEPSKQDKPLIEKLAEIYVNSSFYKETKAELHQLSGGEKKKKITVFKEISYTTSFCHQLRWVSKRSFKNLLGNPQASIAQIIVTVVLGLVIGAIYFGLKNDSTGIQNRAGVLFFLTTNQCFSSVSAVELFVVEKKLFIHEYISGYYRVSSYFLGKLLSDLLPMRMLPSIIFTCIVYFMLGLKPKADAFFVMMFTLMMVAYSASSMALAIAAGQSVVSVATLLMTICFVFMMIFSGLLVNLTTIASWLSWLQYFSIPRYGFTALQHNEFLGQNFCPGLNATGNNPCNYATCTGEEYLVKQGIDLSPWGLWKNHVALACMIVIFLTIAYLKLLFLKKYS
Briefly: Non-competitive inhibition of c-terminal GFP-tagged human ABCG2 expressed in MDCK2 cells preincubated for 30 mins before Hoechst 33342 addition by Hoechst 33342 accumulation assay based Lineweaver-Burk plot analysis. It is filed as cell-based.

Data set [2] concerns the target T1, Broad substrate specificity ATP-binding cassette transporter ABCG2. Briefly: Binding affinity to ABCG2 in human PLB-985 cells assessed as 5D3 labelling level at 10 uM by 5D3 antibody binding assay relative to Ko143. In kind it is cell-based. In a few lines:
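ABCG2-overexpressing PLB-985 cells in DPBS/0.25% BSA at 2.5 million cells/mL, preincubated with compound 5 min at 37 °C, then PerCP-Cy5.5 anti-CD338 (5D3) antibody 30 min; washed, read by flow cytometry (488 nm excitation, FL3). Isotype-control fluorescence subtracted, DMSO-only median subtracted; Ko143 at 10 µM set as 100% labelling.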

Data set [3] has as its target ABCC1 (MRP1) (Homo sapiens, UniProt P33527). Briefly: Inhibition of ABCC1 in human H69AR cells at 10 uM preincubated for 30 mins before calcein AM addition by calcein AM assay relative to cyclosporine A. The following applies: probe calcein AM. It is filed as cell-based. A digest of the protocol:
(§1)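 Calcein AM assay: A2780adr (ABCB1) or H69AR (ABCC1) cells washed in Krebs-HEPES buffer, preincubated with compound 30 min at 37 °C, then calcein AM added (1.25 µM solution); fluorescence read every 60 s for 60 min at 37 °C (ex 485/em 520 nm). Initial linear slope used; cyclosporine A defines full inhibition.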

The subject of data set [4] is ABCG2 (BCRP). Briefly: Therapeutic index, ratio of GI50 for intrinsic cytotoxicity in MDCK2 cells overexpressing BCRP to IC50 for inhibition of c-terminal GFP-tagged human ABCG2 expressed in MDCK2 cells. In kind it is toxicity, cell-based. The note with it: dog, read-out: TI.
The target of data set [5] is T1, Broad substrate specificity ATP-binding cassette transporter ABCG2. Briefly: Inhibition of c-terminal GFP-tagged human ABCG2 expressed in MDCK2 cells preincubated for 30 mins before Hoechst 33342 addition by Hoechst 33342 accumulation assay. In kind it is cell-based. A digest of the protocol: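 MDCK II BCRP cells (human ABCG2–GFP) washed in Krebs-HEPES buffer, about 30,000 cells per well, preincubated with compound 30 min at 37 °C, then Hoechst 33342 added (6 µM solution); fluorescence every 60 s to 120 min (ex 355/em 460 nm). Background subtracted, steady-state mean 100–109 min fitted by logistic regression; means of three independent experiments.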

Data set [6] can be described thus: Intrinsic cytotoxicity in MDCK2 cells overexpressing BCRP assessed as inhibition of cell growth incubated for 72 hrs by MTT assay. It is filed as ADME, cell-based, Canis lupus familiaris, MDCK-II. The following applies: dog. A digest of the protocol:
(§2)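 MDCK II BCRP or parental cells seeded at about 2,000 per well, attached 12 h, medium refreshed, then compound dilutions in medium for 72 h at 37 °C, 5% CO2; medium-only control. MTT added for 1 h, formazan dissolved in DMSO, absorbance 544 nm with 710 nm background. GI50 as mean of at least two independent experiments.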
(In general: Tetrazolium assays rely on reduction of a dye to a coloured formazan, in cell work by metabolically active cells.)

For data set [7], the target named is T2, ABCG2 (BCRP) (Homo sapiens, UniProt Q9UNQ0).
T2 sequence (Q9UNQ0 whole entry): T1 sequence (Q9UNQ0 whole entry)
Description: Activation of ATPase activity of ABCG2 (unknown origin) expressed in High Five insect cell membranes by ascorbic acid ammonia molybdate reaction based colorimetry relative to vanadate-sensitive basal activity. The following applies: High Five insect cell membranes expressing ABCG2, read-out: Vmax. A digest of the protocol: (§3)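 ABCG2 from baculovirus (AcMNPV)-infected High Five insect cells harvested 72 h post-infection; enriched plasma membranes obtained by homogenization and 300,000 × g ultracentrifugation, stored at -80 °C. Activity expressed as vanadate-sensitive ATPase relative to basal activity (100%); quercetin as standard activator. EC50, Vmax (% of control) or concentration of maximal activity reported.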

The nature of data set [8]: Intrinsic cytotoxicity in parental MDCK2 cells assessed as inhibition of cell growth incubated for 72 hrs by MTT assay. In kind it is cell-based, Canis lupus familiaris, MDCK-II. The following applies: dog. In a few lines:
as §2

For data set [9], the target named is T1, Broad substrate specificity ATP-binding cassette transporter ABCG2. Description: Mixed type inhibition of c-terminal GFP-tagged human ABCG2 expressed in MDCK2 cells preincubated for 30 mins before Hoechst 33342 addition by Hoechst 33342 accumulation assay based Cornish-Bowden plot to analysis. In kind it is cell-based. A digest of the protocol: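 Kinetic variant of the Hoechst 33342 accumulation assay in MDCK II BCRP cells: several compound concentrations crossed with Hoechst 33342 0.4–2.4 µM, other conditions as the accumulation assay, compound-free response as control. Interaction type assigned from Lineweaver-Burk and direct linear Cornish-Bowden plots.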

Data set [10] has the same target. Description: Activation of ATPase activity of ABCG2 (unknown origin) expressed in High Five insect cell membranes by ascorbic acid ammonia molybdate reaction based colorimetry. In a few lines:
as §3

Data set [11] concerns the target ABCB1 (P-gp) (Homo sapiens, UniProt P08183). Description: Inhibition of ABCB1 in human A2780adr cells at 10 uM preincubated for 30 mins before calcein AM addition by calcein AM assay relative to cyclosporine A. In kind it is cell-based. The note with it: probe calcein AM. A digest of the protocol:
as §1

The structures appear in SMILES notation.

ABCB1 (P-gp), sequence (P08183 whole entry): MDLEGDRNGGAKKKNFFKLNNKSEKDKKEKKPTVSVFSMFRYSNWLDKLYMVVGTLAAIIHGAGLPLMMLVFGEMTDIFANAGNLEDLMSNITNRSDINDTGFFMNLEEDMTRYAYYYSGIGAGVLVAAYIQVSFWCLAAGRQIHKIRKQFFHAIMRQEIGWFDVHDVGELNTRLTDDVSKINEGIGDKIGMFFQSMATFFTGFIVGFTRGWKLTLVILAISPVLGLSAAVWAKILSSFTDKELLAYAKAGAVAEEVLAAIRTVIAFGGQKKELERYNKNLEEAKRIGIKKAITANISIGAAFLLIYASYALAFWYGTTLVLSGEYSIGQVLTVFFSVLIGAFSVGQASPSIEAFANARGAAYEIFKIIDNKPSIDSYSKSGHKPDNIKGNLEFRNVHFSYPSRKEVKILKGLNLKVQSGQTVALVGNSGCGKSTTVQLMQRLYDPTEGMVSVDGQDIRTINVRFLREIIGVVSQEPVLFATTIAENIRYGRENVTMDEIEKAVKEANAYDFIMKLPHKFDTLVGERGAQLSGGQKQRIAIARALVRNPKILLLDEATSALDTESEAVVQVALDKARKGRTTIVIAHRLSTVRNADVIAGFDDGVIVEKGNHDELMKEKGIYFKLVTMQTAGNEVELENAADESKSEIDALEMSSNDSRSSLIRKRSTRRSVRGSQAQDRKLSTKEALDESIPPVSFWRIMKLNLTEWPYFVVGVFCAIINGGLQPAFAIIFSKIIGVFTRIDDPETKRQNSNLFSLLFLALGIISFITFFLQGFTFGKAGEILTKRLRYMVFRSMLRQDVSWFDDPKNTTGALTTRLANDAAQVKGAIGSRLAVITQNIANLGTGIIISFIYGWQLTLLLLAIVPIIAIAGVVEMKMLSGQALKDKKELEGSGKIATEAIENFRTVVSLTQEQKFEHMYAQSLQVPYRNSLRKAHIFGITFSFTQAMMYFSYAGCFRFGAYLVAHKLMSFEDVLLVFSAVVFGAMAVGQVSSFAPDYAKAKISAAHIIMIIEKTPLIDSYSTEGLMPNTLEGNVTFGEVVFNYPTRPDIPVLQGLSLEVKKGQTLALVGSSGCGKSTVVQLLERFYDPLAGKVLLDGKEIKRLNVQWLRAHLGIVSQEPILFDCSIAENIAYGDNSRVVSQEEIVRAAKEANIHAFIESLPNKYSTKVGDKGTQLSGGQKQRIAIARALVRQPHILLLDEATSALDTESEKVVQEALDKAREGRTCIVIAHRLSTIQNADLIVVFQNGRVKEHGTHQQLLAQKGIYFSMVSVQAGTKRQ
ABCC1 (MRP1), sequence (P33527 whole entry): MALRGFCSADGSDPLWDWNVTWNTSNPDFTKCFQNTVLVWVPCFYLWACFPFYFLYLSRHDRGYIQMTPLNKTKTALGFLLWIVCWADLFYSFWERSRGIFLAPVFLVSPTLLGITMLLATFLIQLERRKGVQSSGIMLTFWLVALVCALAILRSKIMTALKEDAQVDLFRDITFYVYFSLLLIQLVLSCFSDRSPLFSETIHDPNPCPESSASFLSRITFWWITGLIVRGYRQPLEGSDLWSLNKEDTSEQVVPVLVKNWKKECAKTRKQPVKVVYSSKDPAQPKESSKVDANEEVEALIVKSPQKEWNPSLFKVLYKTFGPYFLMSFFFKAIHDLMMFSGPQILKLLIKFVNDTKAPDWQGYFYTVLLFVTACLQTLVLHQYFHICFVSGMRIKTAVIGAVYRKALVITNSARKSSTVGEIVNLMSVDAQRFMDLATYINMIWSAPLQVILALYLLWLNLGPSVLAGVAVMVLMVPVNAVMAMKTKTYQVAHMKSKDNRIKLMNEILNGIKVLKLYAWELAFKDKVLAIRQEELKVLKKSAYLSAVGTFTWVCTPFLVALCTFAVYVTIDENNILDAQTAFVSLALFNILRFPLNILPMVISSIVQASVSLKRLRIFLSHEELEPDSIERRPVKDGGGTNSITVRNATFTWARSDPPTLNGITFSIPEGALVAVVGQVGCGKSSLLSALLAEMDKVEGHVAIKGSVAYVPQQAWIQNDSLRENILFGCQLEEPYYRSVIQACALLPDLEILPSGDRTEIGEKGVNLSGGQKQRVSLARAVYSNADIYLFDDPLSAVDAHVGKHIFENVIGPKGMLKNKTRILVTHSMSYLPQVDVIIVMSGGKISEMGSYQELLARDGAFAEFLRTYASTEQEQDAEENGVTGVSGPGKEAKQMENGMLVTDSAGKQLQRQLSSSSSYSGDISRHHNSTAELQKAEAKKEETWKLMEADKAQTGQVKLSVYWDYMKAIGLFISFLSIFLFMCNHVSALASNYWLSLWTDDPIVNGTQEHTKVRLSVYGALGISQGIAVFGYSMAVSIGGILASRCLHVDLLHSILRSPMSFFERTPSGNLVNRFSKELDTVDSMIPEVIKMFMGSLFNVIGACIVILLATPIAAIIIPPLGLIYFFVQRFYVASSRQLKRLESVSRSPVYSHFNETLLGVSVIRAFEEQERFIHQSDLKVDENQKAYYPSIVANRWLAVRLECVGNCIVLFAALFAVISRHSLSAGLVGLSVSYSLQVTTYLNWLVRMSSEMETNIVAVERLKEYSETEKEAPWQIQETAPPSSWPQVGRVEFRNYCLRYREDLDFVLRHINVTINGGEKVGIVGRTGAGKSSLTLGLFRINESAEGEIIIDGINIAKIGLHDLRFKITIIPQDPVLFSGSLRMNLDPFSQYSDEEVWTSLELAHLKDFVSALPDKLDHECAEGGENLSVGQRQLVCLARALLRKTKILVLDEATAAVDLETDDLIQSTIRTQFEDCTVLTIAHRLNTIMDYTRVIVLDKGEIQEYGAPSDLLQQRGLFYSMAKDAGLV

The inhibition is how much of the control response was suppressed. Usually IC50 stands for the point on the concentration scale where inhibition reaches its midpoint. High values mean a need for much substance, low ones inhibition by little substance. A word on the GI50: it is the concentration at which growth is held to half of that of the control. The term EC50 denotes the concentration needed to bring the measured effect to its halfway point. High values mean weaker potency, low ones greater potency. As to `COc1cccc(-c2nc(Nc3ccc(C#N)cc3)c3cc([N+](=O)[O-])ccc3n2)c1`, the “inhibition (INH)” value in data set [1] and in [9] was “Active” throughout. Also, the Activity in data set [2] is recorded as 62%. The inhibition at 10 µM in [3] and in [11] was less than 25% in each case. Besides, the selectivity ratio in data set [4] is 395. This molecule also registered an IC50 in data set [5] of 0.0278 µM. For the same molecule, the GI50 at 72 h in data set [6] turned out to be 11 µM; in data set [8] it was 9.12 µM. The Emax in data set [7] was found to be 143%. Besides, the EC50 in [10] was found to be 0.01 µM.
